In ChEMBL document CHEMBL3352602, “One-pot synthesis and antiproliferative activity of novel 2,4-diaminopyrimidine derivatives bearing piperidine and piperazine moieties” (Eur J Med Chem, 2014):

What was measured:
MCF7 = test: Cytotoxicity against human MCF7 cells after 48 hrs by MTT assay; format: functional, cell-based; settings: MCF7, 48 h
Method in brief: (§1)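 MTT assay on cells grown in DMEM with 10% FBS and split at 70-80% confluence by trypsinization. Seeded 1×10^4 cells/well, attached 24 h at 37 °C. Compounds came from 10 mM DMSO stocks diluted in medium to a concentration series, with 0.1% DMSO as negative control. Cells were exposed for 48 h at 37 °C, then given MTT for 4 h. Formazan was dissolved in DMSO and read at 570 nm. IC50 was fitted from % inhibition versus control, mean of three independent experiments.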

HepG2 = test: Cytotoxicity against human HepG2 cells after 48 hrs by MTT assay; format: functional, cell-based; settings: HepG2, 48 h; method in brief: as §1
MDA-MB-231 [1] = test: Cytotoxicity against human MDA-MB-231 cells after 48 hrs by MTT assay; format: functional, cell-based; settings: MDA-MB-231, 48 h; method in brief: as §1
A549 [2] = test: Cytotoxicity against human A549 cells after 48 hrs by MTT assay; format: functional, cell-based; settings: A549, 48 h; method in brief: as §1
MDA-MB-231 [3] = test: Induction of cell cycle arrest in human MDA-MB-231 cells assessed as accumulation at G2/M phase at 40 uM after 48 hrs by propidium iodide staining based FACS analysis (reference value: 18.12%); format: functional
MDA-MB-231 [4] = test: Induction of cell cycle arrest in human MDA-MB-231 cells assessed as accumulation at G0/G1 phase at 40 uM after 48 hrs by propidium iodide staining based FACS analysis (reference value: 37.97%); format: functional
MDA-MB-231 [5] = test: Induction of cell cycle arrest in human MDA-MB-231 cells assessed as accumulation at G0/G1 phase at 20 uM after 48 hrs by propidium iodide staining based FACS analysis (reference value: 37.97%); format: functional
MDA-MB-231 [6] = test: Induction of cell cycle arrest in human MDA-MB-231 cells assessed as accumulation at S phase at 40 uM after 48 hrs by propidium iodide staining based FACS analysis (reference value: 42.22%); format: functional
MDA-MB-231 [7] = test: Induction of cell cycle arrest in human MDA-MB-231 cells assessed as accumulation at G2/M phase at 20 uM after 48 hrs by propidium iodide staining based FACS analysis (reference value: 18.12%); format: functional
MDA-MB-231 [8] = test: Induction of cell cycle arrest in human MDA-MB-231 cells assessed as accumulation at subG1 phase at 40 uM after 48 hrs by propidium iodide staining based FACS analysis (reference value: 1.69%); format: functional
MDA-MB-231 [9] = test: Induction of cell cycle arrest in human MDA-MB-231 cells assessed as accumulation at G0/G1 phase at 80 uM after 48 hrs by propidium iodide staining based FACS analysis (reference value: 37.97%); format: functional
A549 [10] = test: Cytotoxicity against human A549 cells after 48 hrs by MTT assay relative to fluorouracil; format: functional
MDA-MB-231 [11] = test: Induction of cell cycle arrest in human MDA-MB-231 cells assessed as accumulation at S phase at 80 uM after 48 hrs by propidium iodide staining based FACS analysis (reference value: 42.22%); format: functional
MDA-MB-231 [12] = test: Induction of cell cycle arrest in human MDA-MB-231 cells assessed as accumulation at G2/M phase at 80 uM after 48 hrs by propidium iodide staining based FACS analysis (reference value: 18.12%); format: functional
MDA-MB-231 [13] = test: Induction of cell cycle arrest in human MDA-MB-231 cells assessed as accumulation at S phase at 20 uM after 48 hrs by propidium iodide staining based FACS analysis (reference value: 42.22%); format: functional
MDA-MB-231 [14] = test: Cytotoxicity against human MDA-MB-231 cells after 48 hrs by MTT assay relative to fluorouracil; format: functional
MDA-MB-231 [15] = test: Induction of cell cycle arrest in human MDA-MB-231 cells assessed as accumulation at subG1 phase at 20 uM after 48 hrs by propidium iodide staining based FACS analysis (reference value: 1.69%); format: functional
MDA-MB-231 [16] = test: Induction of cell cycle arrest in human MDA-MB-231 cells assessed as accumulation at subG1 phase at 80 uM after 48 hrs by propidium iodide staining based FACS analysis (reference value: 1.69%); format: functional
MDA-MB-231 [17] = test: Induction of cell cycle arrest in human MDA-MB-231 cells assessed as accumulation at G2/M phase after 48 hrs by propidium iodide staining based FACS analysis (reference value: 18.12%); format: functional

For `COc1ccc(CCNc2nc(NC3CCN(S(C)(=O)=O)CC3)ncc2Cl)cc1`, the IC50 (MCF7) was greater than 200 µM, the IC50 (HepG2) was greater than 200 µM and the IC50 (MDA-MB-231 [1]) was greater than 200 µM. The IC50 (A549 [2]) was greater than 200 µM.

Work on `CS(=O)(=O)N1CCC(Nc2ncc(Cl)c(NCCc3ccccc3)n2)CC1` yielded an IC50 (MCF7) greater than 200 µM, an IC50 (HepG2) of 123 µM and an IC50 (MDA-MB-231 [1]) greater than 200 µM. It also gave an IC50 (A549 [2]) greater than 200 µM.

`COc1ccc(Nc2nccc(NC3CCN(S(C)(=O)=O)CC3)n2)cc1` showed an IC50 (MCF7) greater than 200 µM, an IC50 (HepG2) of 86.2 µM and an IC50 (MDA-MB-231 [1]) of 57.7 µM. It also gave an IC50 (A549 [2]) of 91.7 µM.

`CS(=O)(=O)N1CCC(Nc2ncc(Cl)c(NCc3ccccc3)n2)CC1` showed an IC50 (MCF7) of 32.4 µM, an IC50 (HepG2) greater than 200 µM and an IC50 (MDA-MB-231 [1]) of 11.7 µM. For the same compound, the IC50 (A549 [2]) was 46.8 µM.

Work on `CN1CCN(c2nccc(NCc3ccccc3)n2)CC1` yielded an IC50 (MCF7) greater than 200 µM, an IC50 (HepG2) greater than 200 µM and an IC50 (MDA-MB-231 [1]) greater than 200 µM. The IC50 (A549 [2]) was greater than 200 µM.

In the case of `COc1ccc(CNc2ccnc(NC3CCN(S(C)(=O)=O)CC3)n2)cc1`, the IC50 (MCF7) is reported as 57.2 µM, the IC50 (HepG2) is reported as 51.7 µM and the IC50 (MDA-MB-231 [1]) is reported as 33.7 µM. The IC50 (A549 [2]) was 51.6 µM.

Compound `O=c1[nH]cc(F)c(=O)[nH]1` [FLUOROURACIL] has an IC50 (MCF7) of 39.9 µM and an IC50 (MDA-MB-231 [1]) of 24.6 µM.

With `COc1ccc(CNc2nccc(NC3CCN(S(C)(=O)=O)CC3)n2)cc1` the Activity (MDA-MB-231 [3]) was 36.51%, the Activity (MDA-MB-231 [4]) was 32.55% and the Activity (MDA-MB-231 [5]) was 33.09%. The Activity (MDA-MB-231 [6]) was 29.91%, the Activity (MDA-MB-231 [7]) was 33.79% and the Activity (MDA-MB-231 [8]) was 1.03%. The Activity (MDA-MB-231 [9]) was 31.01%, the “Ratio IC50” value (A549 [10]) was 2 and the Activity (MDA-MB-231 [11]) was 26.78%. The IC50 (MCF7) was 16.2 µM, the IC50 (HepG2) was 20.2 µM and the Activity (MDA-MB-231 [12]) was 40.95%. The Activity (MDA-MB-231 [13]) was 32.03%, the “Ratio IC50” value (MDA-MB-231 [14]) was 2 and the IC50 (MDA-MB-231 [1]) was 7.46 µM. It also gave an Activity (MDA-MB-231 [15]) of 1.09%, an IC50 (A549 [2]) of 12.8 µM and an Activity (MDA-MB-231 [16]) of 1.26%. The Activity (MDA-MB-231 [17]) was “Dose-dependent effect”.

`CS(=O)(=O)N1CCC(Nc2ncc(Cl)c(Nc3ccc(Cl)cc3)n2)CC1` gave an IC50 (MCF7) greater than 200 µM, an IC50 (HepG2) greater than 200 µM and an IC50 (MDA-MB-231 [1]) greater than 200 µM. The IC50 (A549 [2]) was greater than 200 µM.

Compound `COc1ccccc1CCNc1nccc(N2CCN(C)CC2)n1` has an IC50 (MCF7) greater than 200 µM, an IC50 (HepG2) greater than 200 µM and an IC50 (MDA-MB-231 [1]) greater than 200 µM. The IC50 (A549 [2]) was greater than 200 µM.

`COc1cccc(Nc2ccnc(NC3CCN(S(C)(=O)=O)CC3)n2)c1` showed an IC50 (MCF7) of 77.8 µM, an IC50 (HepG2) of 86.6 µM and an IC50 (MDA-MB-231 [1]) of 29.4 µM. For the same compound, the IC50 (A549 [2]) was greater than 200 µM.

`COc1ccc(CNc2nc(NC3CCN(S(C)(=O)=O)CC3)ncc2Cl)cc1` gave an IC50 (MCF7) of 64.8 µM, an IC50 (HepG2) greater than 200 µM and an IC50 (MDA-MB-231 [1]) of 34.1 µM. For the same compound, the IC50 (A549 [2]) was 60.9 µM.

`COc1cccc(Nc2ccnc(N3CCN(C)CC3)n2)c1` showed an IC50 (MCF7) greater than 200 µM, an IC50 (HepG2) greater than 200 µM and an IC50 (MDA-MB-231 [1]) greater than 200 µM. For the same compound, the IC50 (A549 [2]) was greater than 200 µM.

Compound `CN1CCN(c2ccnc(Nc3ccc(Cl)cc3)n2)CC1` has an IC50 (MCF7) greater than 200 µM, an IC50 (HepG2) greater than 200 µM and an IC50 (MDA-MB-231 [1]) greater than 200 µM. For the same compound, the IC50 (A549 [2]) was greater than 200 µM.

Compound `CS(=O)(=O)N1CCC(Nc2nccc(NCc3ccccc3)n2)CC1` has an IC50 (MCF7) of 98.5 µM, an IC50 (HepG2) of 149 µM and an IC50 (MDA-MB-231 [1]) of 60.8 µM. The IC50 (A549 [2]) was 42.5 µM.

`CS(=O)(=O)N1CCC(Nc2ncc(Cl)c(NCCc3ccc(Cl)cc3)n2)CC1` showed an IC50 (MCF7) greater than 200 µM, an IC50 (HepG2) greater than 200 µM and an IC50 (MDA-MB-231 [1]) greater than 200 µM. It also gave an IC50 (A549 [2]) greater than 200 µM.

`CS(=O)(=O)N1CCC(Nc2ccnc(Nc3ccc(Cl)cc3)n2)CC1` showed an IC50 (MCF7) greater than 200 µM, an IC50 (HepG2) of 92.6 µM and an IC50 (MDA-MB-231 [1]) of 102 µM. The IC50 (A549 [2]) was greater than 200 µM.

For `COc1ccc(Nc2nccc(N3CCN(C)CC3)n2)cc1`, the IC50 (MCF7) was greater than 200 µM, the IC50 (HepG2) was greater than 200 µM and the IC50 (MDA-MB-231 [1]) was greater than 200 µM. It also gave an IC50 (A549 [2]) greater than 200 µM.

`COc1cccc(Nc2nc(NC3CCN(S(C)(=O)=O)CC3)ncc2Cl)c1` gave an IC50 (MCF7) greater than 200 µM, an IC50 (HepG2) greater than 200 µM and an IC50 (MDA-MB-231 [1]) greater than 200 µM. The IC50 (A549 [2]) was greater than 200 µM.

`COc1ccc(CCNc2nccc(NC3CCN(S(C)(=O)=O)CC3)n2)cc1` gave an IC50 (MCF7) of 32.8 µM, an IC50 (HepG2) of 20 µM and an IC50 (MDA-MB-231 [1]) of 15.8 µM. The IC50 (A549 [2]) was 21.4 µM.

Work on `COc1cccc(Nc2nccc(NC3CCN(S(C)(=O)=O)CC3)n2)c1` yielded an IC50 (MCF7) of 72.1 µM, an IC50 (HepG2) of 67.9 µM and an IC50 (MDA-MB-231 [1]) of 109 µM. It also gave an IC50 (A549 [2]) greater than 200 µM.

Compound `COc1ccc(CNc2ccnc(N3CCN(C)CC3)n2)cc1` has an IC50 (MCF7) greater than 200 µM, an IC50 (HepG2) greater than 200 µM and an IC50 (MDA-MB-231 [1]) greater than 200 µM. It also gave an IC50 (A549 [2]) greater than 200 µM.

`CS(=O)(=O)N1CCC(Nc2nccc(Nc3ccc(Cl)cc3)n2)CC1` showed an IC50 (MCF7) greater than 200 µM, an IC50 (HepG2) of 78.6 µM and an IC50 (MDA-MB-231 [1]) greater than 200 µM. It also gave an IC50 (A549 [2]) greater than 200 µM.

`CS(=O)(=O)N1CCC(Nc2ncc(Cl)c(Nc3ccccc3)n2)CC1` was tested, and the IC50 (MCF7) was greater than 200 µM, the IC50 (HepG2) was greater than 200 µM and the IC50 (MDA-MB-231 [1]) was greater than 200 µM. For the same compound, the IC50 (A549 [2]) was greater than 200 µM.

Compound `COc1ccc(Nc2nc(NC3CCN(S(C)(=O)=O)CC3)ncc2Cl)cc1` has an IC50 (MCF7) greater than 200 µM, an IC50 (HepG2) greater than 200 µM and an IC50 (MDA-MB-231 [1]) greater than 200 µM. For the same compound, the IC50 (A549 [2]) was greater than 200 µM.
